Compounds with a hit are over-represented: about 1.7% of the library has one in this group of screens.
B2AR ag: agonists of human beta-2 adrenergic receptor inducing internalization; P07550; Am2.2-beta2AR cells, FAP receptor internalization, flow cytometry; response, % (concentration not given with the values); 340,000 tested, 0.43% active;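 active = response above a set limit, near 3 SD of response in nonfluorescent compounds, cut at about 42% in these data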
CXCR6 block: blocks human CXCR6 beta-arrestin recruitment | CHO-K1 PathHunter CXCR6 beta-arrestin, luminescence | inhibition, % at 20 µM | 360,000 tested, 0.36% active | AID 602244; in the data active = inhibition above about 34%, passing the limit was not always enough;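 also: antagonist mode with CXCL16 agonist at 10 nM final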
Target sequence (O00574 whole entry, looked up): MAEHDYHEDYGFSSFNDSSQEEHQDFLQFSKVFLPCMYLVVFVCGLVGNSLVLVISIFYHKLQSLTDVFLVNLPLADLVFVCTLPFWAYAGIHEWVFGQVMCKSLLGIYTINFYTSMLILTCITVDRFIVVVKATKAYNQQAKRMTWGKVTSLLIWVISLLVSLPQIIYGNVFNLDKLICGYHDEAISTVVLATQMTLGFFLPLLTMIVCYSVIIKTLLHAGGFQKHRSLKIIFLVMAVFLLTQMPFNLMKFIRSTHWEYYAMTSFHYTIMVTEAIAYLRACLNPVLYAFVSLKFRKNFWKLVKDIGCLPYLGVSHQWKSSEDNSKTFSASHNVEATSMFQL
PfG6PD inh: PfG6PD (Plasmodium falciparum) enzyme inhibition; PfGluPho enzyme, NADPH resazurin-diaphorase fluorescence; inhibition, % at 20 µM; 350,000 tested, 0.78% active;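 active = inhibition reaching at least a set limit at 20 µM in the primary screen, cut at about 59% in these data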
CCR6 antag: antagonists of human CCR6 receptor | P51684 | CHO-K1 CCR6 PathHunter beta-arrestin, luminescence, CCL20-stimulated | inhibition, % at 20 µM | 340,000 tested, 0.49% active;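 active = compounds whose inhibition of the agonist-driven luminescence signal at 20 µM reaches about 50%, limit read from the data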;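 also: cells stimulated with CCL20 at 14 nM final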
APJ agonist: agonists of human APJ apelin receptor | activation, % at 20 µM | 330,000 tested, 0.11% active | P35414 | AID 2520 | CHO-K1 APJ PathHunter beta-arrestin, luminescence; 0% DMSO wells, 100% apelin;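 active = activation more than six SD over the plate average, tested at 20 µM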
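Assay system: CHO-K1 cells stably expressing ProLink-tagged human APJ and arrestin–beta-gal acceptor. Compound dosing: 20 µM single point, 1% DMSO. Times: 16-18 h seeding, 90 min dark compound exposure, 60 min detection. Detection: beta-gal luminescence. Evaluation: APJ–arrestin association signal. Controls: negative DMSO alone, positive Apelin-13 at 10 nM.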
APJ antagonist: APJ receptor antagonism; P35414; AID 2521; inhibition, % at 20 µM; CHO-K1 APJ beta-arrestin complementation, luminescence; 330,000 tested, 0.32% active;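 active = inhibition above about 40% at 20 µM, limit read from the data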;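 also: cells challenged with 10 nM apelin-13 agonist together with compound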
APJ antag confirm: APJ receptor antagonism confirmation. shares compounds with APJ antagonist. APJ beta-arrestin recruitment, luminescence, antagonist mode. inhibition, % at 20 µM. 950 tested, 66% active. AID 2766; in the data active = inhibition above about 50%
A number is an active result; n = inactive; x = no result given.

SMILES	B2AR ag	CXCR6 block	PfG6PD inh	CCR6 antag	APJ agonist	APJ antagonist	APJ antag confirm
Cc1ncsc1CCC(=O)N1CCCC(Nc2ccc(C(C)C)cc2)C1 (stereo unspecified)	n	n	n	n	n	n	x
O=C1c2cccc3c([N+](=O)[O-])ccc(c23)C(=O)N1O	n	n	n	n	n	n	x
CC(C)c1nc(C#N)c(NN)o1	n	n	n	n	n	42.3	66.3
O=C(NNc1ccc(O)cc1)c1ccc(Br)cc1	n	70.2	n	101.3	n	86.0	139.5
CCS(=O)(=O)c1ncc(Cl)c(C(=O)Nc2ccc(C)cc2)n1	n	n	n	n	n	n	x
CN1C(=O)/C(=C\c2cc(N=Nc3ccccc3)ccc2O)SC1=S	n	51.6	n	54.6	n	67.6	109.5
O=C1c2ccccc2-c2nnc(-c3ccccc3)cc21	n	n	n	56	n	53	143
CCN(CC)c1ccc(/C=C2\SC(=O)N(C(C)C)C2=O)o1	n	n	n	n	n	53	n
COc1cccc(C2/C(=C(\O)c3ccc4c(c3)OCCO4)C(=O)C(=O)N2CCCN2CCOCC2)c1OC (stereo unspecified)	n	n	n	n	n	n	x
Cn1c(=O)[nH]c(=O)c2c1nc(N1CCNCC1)n2Cc1cccc2ccccc12	n	45	n	54	n	41	92
Fc1ccc(NC(=S)Nc2ccc(Cl)cc2Cl)cc1	x	x	n	n	n	57	63
COc1ccc(CCNC(=O)Cc2ccccc2)cc1OC	n	n	n	n	n	111	n
COC(=O)C(CC(C)C)NC(=O)C(Cc1ccccc1)NC(=O)C1CCCN1C(=O)OC(C)(C)C (stereo unspecified)	n	n	n	52	n	48	n
COC1=CC(=O)c2nc(Cl)ccc2C1=O	x	n	x	x	x	x	x
C/C(=N\NC(=O)c1cc2ccccc2cc1O)c1ccccn1	n	n	n	n	n	44	n
Cc1cccc(C(=O)Nc2ccc(C(=O)/C=C/c3ccncc3)cc2)c1	60	59	n	n	n	41	77
O=C(Nc1ccc2nc(-c3ccco3)c(-c3ccco3)nc2c1)N1CCCCCC1	x	x	n	n	n	n	x
NC(=O)c1ccc(N=Nc2c(O)c3ccccc3[nH]c2=O)cc1	x	x	x	x	n	n	x
COc1cc(NS(=O)(=O)c2ccc(C)cc2)c2ncccc2c1	n	n	n	n	n	72	63
O=c1cc(-c2ccsc2)oc2ccc(-c3ccc4cc[nH]c4c3)cc12	n	n	n	n	n	n	x
O=C(CCC1CCCN(C(=O)CC2=CCCCC2)C1)N1CCN(c2ccccn2)CC1 (stereo unspecified)	n	n	n	n	n	n	x
N#CC(c1ccc(Cl)cc1)c1ccc2c(C(F)(F)F)cc(C(F)(F)F)nc2n1 (stereo unspecified)	n	45.0	n	56.3	n	46.7	75.9
CCOC(=O)c1c(NC(=O)c2ccco2)n(C2CCCCC2)c2nc3ccccc3nc12	n	n	n	n	n	58	n
CC(C)(C)c1cc(CCC(=O)NNC(=S)NC(=O)c2ccccc2)cc(C(C)(C)C)c1O	n	58	n	58	n	51	135
Cc1cc(C)c(C(O)c2ncc(-c3cccc4ccccc34)[nH]2)c(C)c1 (stereo unspecified)	x	n	x	x	x	x	x
SMILES	B2AR ag	CXCR6 block	PfG6PD inh	CCR6 antag	APJ agonist	APJ antagonist	APJ antag confirm
CC(Sc1nnc(-c2ccncc2)n1C)C(=O)Nc1ccc(N2CCOCC2)cc1 (stereo unspecified)	n	n	n	n	n	n	x
CC1CCC(NC(=O)COC(=O)c2cccnc2Cl)CC1 (stereo unspecified)	n	n	n	n	n	n	x
O=C(Nc1cc([N+](=O)[O-])ccc1N1CCCC1)c1cccs1	n	n	n	n	n	n	x
CCN(c1ccccc1)S(=O)(=O)c1ccc(OC)c(NC(=O)CN2C(=O)NC(C)(C)C2=O)c1	n	n	n	n	n	n	x
O=C1ON=C(c2ccccc2)/C1=C/c1ccc(O)c(O)c1	n	n	n	n	n	41.7	68.1
Cc1cc(C)c(N=C2C(=O)Nc3ccccc32)c(C)c1	n	n	n	n	n	n	x
Cc1cc(Br)c(Cl)cc1NC(=O)CN1C(=O)C2C3CC(c4ccccc4)C(C3)C2C1=O (stereo unspecified)	n	n	n	n	n	55.2	n
COc1cc(N)c(C(=O)c2nccc3cc(OC)c(OC)cc23)cc1OC	n	n	n	n	n	n	x
CCN1CCCC1CNC(=O)c1ccc2c(c1)NC(=O)/C(=C\c1ccc(OC)c(OC)c1)S2 (stereo unspecified)	n	n	n	n	n	n	x
Cc1cc(=O)n2nc(N3CCCC(C(=O)NCc4ccco4)C3)sc2n1 (stereo unspecified)	n	n	n	n	n	50	n
COCC(=O)N1CCC(Oc2cccc(C(=O)NCc3ccccn3)c2)CC1	n	n	n	n	n	42.8	n
CCCCCCC(=O)N/N=C/c1ccc(Br)cc1	n	n	n	n	n	n	x
Clc1ccc(-c2nn3c(-c4ccccc4)nnc3s2)cc1	n	n	n	n	n	43.3	n
CCCCNC(=O)c1nc(C2CCN(S(=O)(=O)c3c(F)cccc3F)CC2)oc1-c1cccc(C(F)(F)F)c1	x	n	x	x	x	x	x
COc1ccc(C(=O)/C=C/c2cn(CN3CCN(C)CC3)c3ccccc23)cc1	n	n	n	n	n	n	x
CC(=O)Nc1ccc(S(=O)(=O)Nc2nnc(Cc3ccc(Cl)cc3)s2)cc1	n	n	n	n	n	n	x
O=C(COC(=O)c1ccncc1)c1ccc(Cl)c(Cl)c1	n	n	n	n	n	74.2	85.5
NC(=O)c1sc2nc(-c3ccccc3)c3c(c2c1N)CCCC3	n	n	n	n	n	47	n
CCN1C(=O)[C@H]2[C@@H](c3ccc(-c4ccc(C(C)=O)cc4)cc3)N[C@@](C)(C(=O)OC)[C@H]2C1=O	n	n	n	n	n	n	x
O=C(Cn1nnc2ccccc21)OCC(=O)c1ccc(Cl)c(Cl)c1	n	n	n	72.9	n	90.8	110.9
NC(=S)NNC(=S)Nc1ccccc1	n	n	n	n	n	41	53
Cc1ccc(COc2ccccc2C(=S)N2CCCC2)cc1	n	n	n	n	n	n	x
N#C/C(=C/c1ccc(F)cc1)S(=O)(=O)c1ccccc1	n	n	n	n	n	n	x
Cc1nn(Cc2ccc(Cl)cc2)c(C)c1NC(=O)C1CC=CCC1C(=O)O (stereo unspecified)	n	n	n	n	n	50.2	n
COc1ccc2cc(C)c3nnc(SCc4cccnc4)n3c2c1	n	n	n	n	n	40	n
O=C(COc1ccc([N+](=O)[O-])cc1)N(Cc1cccs1)C1CCS(=O)(=O)C1 (stereo unspecified)	n	n	n	n	n	n	x
COc1ccc(-c2cc3c(nn2)-c2ccccc2C3=O)cc1	n	n	n	n	n	40	143
